XBP1 UPR activ = activators of adaptive XBP1 UPR arm, primary screen, cell-based, CHO-XBP1 luciferase reporter, luminescence, uHTS | IRE1-XBP1 UPR activation; percent of tunicamycin response, DMSO as zero | activation, % at 20 µM | AID 463104, 2010 | 330,000 tested, 0.33% active;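 active = versus positive control, 20 µM dose yields 30% or more activation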;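 also: 100% = tunicamycin at 10 µg/mL and 0% = DMSO only wells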
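Material: IRE1-XBP1 luciferase reporter CHO line / Quantity: one thousand reporter cells per well / Buffer or medium: F12 with 10% serum / Compound: 20 µM single concentration, DMSO 1% / Times: 6 h treatment, 37 °C / Detection: Steady-Glo luciferase glow luminescence, 10 min after reagent addition / Benchmarks: tunicamycin high, DMSO low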
Apaf-1 inh = inhibitors of human Apaf-1 apoptosome, primary screen, biochemical, DEVD-Rh110 fluorescence, uHTS; 330,000 tested, 0.71% active; reconstituted apoptosome caspase-3 activity; inhibition, % at 20 µM; active = inhibition of at least 40% at 20 µM;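 also: plate controls were DMSO wells for no effect and DEVD-CHO caspase inhibitor wells for full effect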
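Material: reconstituted apoptosome with Apaf-1, cytochrome c, caspase-9, procaspase-3, dATP; medium: pH 7.5 Hepes buffer with CHAPS, BSA, DTT; also added: cytochrome c and DEVD-Rh110 substrate; timing: 30 min plus 50 min, RT; signal: Rh110 fluorescence intensity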
Mdm2 MdmX PPI = inhibitors of human Mdm2-MdmX association, primary screen, cell-based, luminescence, split luciferase, SaOS-2, uHTS; SaOS-2 split-luciferase Mdm2/MdmX complementation; inhibition, % at 8 µM; 330,000 tested, 3% active; AID 485346, 2010;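 active = inhibition of at least 50% at 8 µM in the primary screen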
UPR CHOP act = activators of apoptotic CHOP UPR arm, primary screen, cell-based, CHO-CHOP luciferase reporter, luminescence, uHTS | UPR activation; percent of tunicamycin response over DMSO baseline | activation, % at 10 µM | 330,000 tested, 0.34% active;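 active = at 10 µM dose, activation of 40% or more, normalized to positive control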;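 also: 100% = tunicamycin at 10 µg/mL and 0% = DMSO alone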
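Assay system: CHO cells with stable CHOP pathway luciferase reporter; Buffer or medium: F12 plus 10% serum; Times: 16-18 h cell attachment, then 6 h compound exposure, 37 °C; Signal: luciferase luminescence; Read-out basis: percent activation relative to tunicamycin control; Control set: tunicamycin high control, DMSO low control.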
UBC13 inh = UBC13 polyubiquitin chain formation inhibitors, primary screen, biochemical, TR-FRET, uHTS | 330,000 tested, 0.47% active | AID 485273, 2010 | Ubiquitin-conjugating enzyme E2 N (Homo sapiens), P61088 | inhibition, % at 20 µM; in the data active = inhibition above about 45%, passing the limit was not always enough
Target sequence (P61088 whole entry, looked up): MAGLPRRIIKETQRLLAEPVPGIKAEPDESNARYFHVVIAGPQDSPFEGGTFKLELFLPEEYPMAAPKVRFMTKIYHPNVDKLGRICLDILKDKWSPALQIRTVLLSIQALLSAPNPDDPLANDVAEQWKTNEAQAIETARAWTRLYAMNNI
Mdm2-MdmX conf = Mdm2-MdmX complex disruptors, retested hits, confirmation, luminescence, single concentration | shares compounds with Mdm2 MdmX PPI | Mdm2-MdmX binding, luminescent assay | inhibition, % at 8 µM | 10,000 tested, 55% active; in the data active = inhibition above about 40%
Full FLuc ctr = full-length luciferase signal inhibition, confirmation, counter-screen for Mdm2/MdmX interaction inhibitor project, cell-based, single concentration, SaOS-2. shares compounds with Mdm2 MdmX PPI. 6,200 tested, 77% active. AID 504607, 2011. SaOS-2 full-length luciferase counterscreen, luminescence. inhibition, % at 8 µM;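 active = mean inhibition at 8 µM reaching about 37%, which flags the compound as non-specific, limit read from the data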;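 also: p53-null SaOS-2 cells with luciferase driven by a doxycycline-inducible promoter; compound on cells about two nights before reading with doxycycline added after day one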
* = called active by the depositor; . = no result given. Sampled rows, rich in hits. Any-hit rate of the full collection: about 4.1%.

SMILES	XBP1 UPR activ	Apaf-1 inh	Mdm2 MdmX PPI	UPR CHOP act	UBC13 inh	Mdm2-MdmX conf	Full FLuc ctr
O=C(COC(=O)c1ccccc1O)Nc1cccc2ccccc12	-1	1	6	1	3	.	.
C=CC[C@H](CC(=O)N(CCO)Cc1ccccc1)C(=O)NC[C@@H](OC(=O)[C@@H](CC=C)Cc1ccc(F)cc1)c1ccccc1	6	36	23	6	-10	.	.
Cc1ccc(NC(=O)c2cc(C(=O)c3cc(Cl)ccc3O)cn(-c3ccc(C)cc3)c2=O)cc1	-1	11	88*	2	-27	86*	44*
CCN(CC(=O)Nc1c(F)cccc1F)C(=O)c1cnccn1	-1	-3	12	0	-2	.	.
C/C(N=Nc1nc2ccccc2s1)=N\Nc1ccccc1O	-2	0	56*	1	-31	58*	26
CC(NC(=O)COC(=O)c1ccc(N(C)C)cc1)c1ccccc1 (configuration not stated)	-2	-2	2	0	2	.	.
CC1CN(c2ccc([N+](=O)[O-])c(NCCOc3ccccc3)c2)CC(C)N1 (configuration not stated)	-1	22	25	-1	-23	.	.
COc1cccc2sc3ccc(NCCC4CCCN4C)cc3c(=O)c12 (configuration not stated)	3	24	18	1	-32	.	.
Cc1cccc(NC(=O)[C@H](Cc2c[nH]c3ccccc23)NC(=O)[C@@H]2Cc3ccccc3CN2)c1	-1	26	95*	0	4	79*	27
C[C@H](CO)N1C[C@H](C)[C@@H](CN(C)Cc2ccccc2)Oc2c(NS(=O)(=O)c3cn(C)cn3)cccc2C1=O	0	7	9	1	-6	.	.
COCc1nnc(NC(=O)C2CC(=O)N(c3ccc(C)c(Cl)c3)C2)s1 (configuration not stated)	-1	13	-9	-1	-2	.	.
COc1cc2c(cc1OC)CN(C1CCC(C)CC1)CC2 (configuration not stated)	-2	3	-45	0	-3	.	.
COc1ccc(N2CCN(S(=O)(=O)c3cc(-c4cc(C)no4)ccc3C(C)C)CC2)cc1	-5	21	51*	0	-6	37	.
Cc1ccc(NC(=O)C2=C(c3ccccc3)S(=O)(=O)CCS2(=O)=O)cc1	-8	-5	95*	-10	-3	95*	52*
CC(=O)Nc1ccc(Nc2ccc3c4c(cc(=O)n3C)-c3ccccc3C(=O)c24)cc1	-1	-3	59*	2	-17	30	.
O=C(NCc1ccccc1)c1ncn[nH]1	-4	-33	-4	1	-2	.	.
COC(=O)c1ccc(C(=O)Nc2cc(Cl)ccc2Cl)cc1NC(=O)c1ccc(N(C)C)cc1	3	5	70*	3	14	7	.
O=C(CNC(=O)c1ccc(Cl)cc1)OCCCOC(=O)CNC(=O)c1ccc(Cl)cc1	-4	16	-9	0	-6	.	.
CCOc1cnn(Cc2ccccc2)c(=O)c1SCc1ccccc1	-2	-1	-13	3	4	.	.
COCC(=O)NCc1ccc2c(c1)cc(C)n2C	0	8	2	-1	-47	.	.
Cc1ncc(CO)c(/C=N/NC(=O)c2cc3c(s2)CCCC3)c1O	1	-8	58*	-1	24	42*	51*
CCN(C(=O)COC(=O)c1cccc(S(=O)(=O)NCc2ccccc2)c1)c1ccccc1	-4	23	22	0	6	.	.
CCOC(=O)c1c(N)sc2c(OCC)c(Br)ccc12	2	3	2	2	-3	.	.
O=C1/C(=C/c2ccccc2)Nc2ccccc21	5	6	-15	1	-1	.	.
CCCCN=Cc1c(C)[nH]n(-c2ccccc2)c1=S	7	-80	-15	-1	-15	.	.
SMILES	XBP1 UPR activ	Apaf-1 inh	Mdm2 MdmX PPI	UPR CHOP act	UBC13 inh	Mdm2-MdmX conf	Full FLuc ctr
COC(=O)c1c(C)n(-c2ccccc2)c2ccc(O)cc12	0	5	27	-2	13	.	.
O=C(Nc1nc(-c2ccccc2)cs1)c1ccccc1NS(=O)(=O)c1ccc(F)cc1	-2	26	90*	8	-4	89*	26
Cc1cc(=O)oc2cc(Oc3ccc([N+](=O)[O-])cc3[N+](=O)[O-])ccc12	-2	-3	60*	1	8	65*	52*
O=C(Nc1ccc(NC(=O)c2ccco2)nc1)c1ccco1	-4	-1	-68	-2	-17	.	.
N=c1n(Cc2ccc(Cl)cc2)c2ccccc2n1CC(O)COc1ccccc1 (configuration not stated)	8	34	88*	1	32	37	88*
COc1cc(-c2nc(-c3ccccc3)c(-c3cc([N+](=O)[O-])ccc3C)[nH]2)cc(OC)c1OC	-1	-5	69*	1	4	30	.
CC1CC(C)CN(C(=O)Cn2cc(C=O)c3ccccc32)C1 (configuration not stated)	1	1	-4	1	-14	.	.
O=C(c1cccs1)N1CCc2c([nH]c3ccccc23)C1c1ccc(Cl)cc1 (configuration not stated)	-1	3	73*	0	-1	58*	97*
Cc1ccc(CNC(=O)CCS(=O)(=O)c2ccc3c(c2)CC(C)N3C(=O)C2CC2)cc1 (configuration not stated)	-2	-7	63*	1	2	49*	50*
COc1ccc(-[n+]2c(C)cc(/C=C3\Sc4ccccc4N3C)cc2C)cc1	2	18	83*	29	-74	78*	16
CCn1c(SCC(=O)Nc2ccc(NC(C)=O)cc2)nc2c([nH]c3ccccc32)c1=O	-2	2	52*	0	-9	44*	44*
COc1ccc(CCNC(=O)c2cc3c(=O)n4ccccc4nc3n(CCCN3CCOCC3)c2=N)cc1	-6	-2	54*	-3	3	13	.
Cc1nn(S(=O)(=O)c2ccc(F)cc2)c(C)c1S(=O)(=O)N1CCOCC1	-4	-1	12	-1	0	.	.

Screening data as filed in PubChem BioAssay.
